According to ChEMBL document CHEMBL3091460, “Synthesis of combretastatin A-4 O-alkyl derivatives and evaluation of their cytotoxic, antiangiogenic and antitelomerase activity” (Bioorg Med Chem, 2013):

Legend:
[1] = system: MCF7; assay: Cytotoxicity against human MCF7 cells assessed as growth inhibition after 3 days by MTT assay; assay type: functional, cell-based; details: MCF7, 72 h
In short: (§1)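 5 × 10³ cells per well (HT-29, MCF-7 or HEK-293) exposed for 3 days at 37 °C, 5% CO2, humidified. MTT (5 mg/ml in PBS) added for a further 4 h at 37 °C. Formazan dissolved in 0.04 N HCl/2-propanol and read at 550 nm. Run in triplicate. IC50 taken as the concentration giving 50% growth inhibition.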

[2] = system: HT-29; assay: Cytotoxicity against human HT-29 cells assessed as growth inhibition after 3 days by MTT assay; assay type: functional, cell-based; details: HT-29, 72 h; in short: as §1
[3] = Selectivity ratio of IC50 for HEK293 cells to IC50 for human MCF7 cells; assay type: ADME, cell-based; details: HEK293 cells versus MCF7 cells, read-out: Ratio IC50
[4] = system: HEK293; assay: Cytotoxicity against HEK293 cells assessed as growth inhibition after 3 days by MTT assay; assay type: cell-based; details: Homo sapiens, HEK293, 72 h; in short: as §1
[5] = system: HT-29; assay: Antiangiogenic activity in human HT-29 cells assessed as inhibition of VEGF production at < IC50 after 72 hrs by ELISA relative to control; values are per cent of control
[6] = Selectivity ratio of IC50 for HEK293 cells to IC50 for human HT-29 cells; assay type: ADME, cell-based; details: HEK293 cells versus HT-29 cells, read-out: Ratio IC50
[7] = system: HT-29; assay: Inhibition of c-myc mRNA expression in human HT-29 cells after 48 hrs by RT-PCR analysis relative to control; assay type: functional
In short: (§2)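 HT-29 cells grown to 70–80% confluence and serum-starved 24 h, then treated in DMSO for 48 h. Total RNA extracted, converted to cDNA and PCR-amplified with gene-specific primers. PCR cycles were VEGF 94 °C 30 s/58 °C 1 min/72 °C 1 min 50 s; hTERT 94 °C 1 min/57 °C 1 min/72 °C 1 min 30 s; c-Myc as VEGF. Agarose gel bands quantified by densitometry and normalized to β-actin. DMSO control set to 100%. At least three measurements per case, mean ± SEM, one-sample t-test.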

[8] = system: HT-29; assay: Inhibition of TERT mRNA expression in human HT-29 cells after 48 hrs by RT-PCR analysis relative to control; assay type: functional; in short: as §2
[9] = system: HT-29; assay: Antiangiogenic activity in human HT-29 cells assessed as inhibition of VEGF mRNA expression at < IC50 after 48 hrs by RT-PCR analysis relative to control; values are per cent of control

Row | Structure (SMILES) | IC50 [1] [µM] | IC50 [2] [µM] | selectivity ratio [3] | IC50 [4] [µM] | level, % of control [5] [%] | selectivity ratio [6] | inhibition (INH) [7] [%] | inhibition (INH) [8] [%] | level, % of control [9] [%]
1 | COc1ccc(/C=C/CCCOc2cc(/C=C\c3cc(OC)c(OC)c(OC)c3)ccc2OC)cc1 | 16 | 47 | 5.5 | 88 | 50 | 1.9 |  |  | 
2 | C=CCOc1cc(/C=C\c2cc(OC)c(OC)c(OC)c2)ccc1OC | 12 | 29 | 3.6 | 43.5 | 51 | 1.5 |  |  | 
3 | C/C=C/COc1cc(/C=C\c2cc(OC)c(OC)c(OC)c2)ccc1OC | 5.4 | 161 | 25 | 135 | 44 | 0.8 | 92 | 96 | 69
4 | COc1ccc(/C=C\c2cc(OC)c(OC)c(OC)c2)cc1OCc1ccccc1 | 59 | 39 | 0.3 | 15 | 79 | 0.4 |  |  | 
5 | COc1ccc(COc2cc(/C=C\c3cc(OC)c(OC)c(OC)c3)ccc2OC)cc1 | 48 | 47 | 1.3 | 64 | 57 | 1.4 |  |  | 
6 | COc1ccc(/C=C\c2cc(OC)c(OC)c(OC)c2)cc1OCc1ccc(Br)cc1 | 29 | 108 | 1.6 | 45 | 99 | 0.4 |  |  | 
7 | COc1ccccc1/C=C/CCCOc1cc(/C=C\c2cc(OC)c(OC)c(OC)c2)ccc1OC | 21 | 86 | > 19 | > 400 | 52 | > 4.6 |  |  | 
8 | COc1cccc(/C=C/CCCOc2cc(/C=C\c3cc(OC)c(OC)c(OC)c3)ccc2OC)c1 | 41 | 25 | 1 | 39 | 38 | 1.6 | 60 | 63 | 97
9 | COCOc1ccccc1/C=C/CCCOc1cc(/C=C\c2cc(OC)c(OC)c(OC)c2)ccc1OC | 4.4 | 9.6 | 24.1 | 106 | 42 | 11 | 75 | 76 | 80
10 | COCOc1cccc(/C=C/CCCOc2cc(/C=C\c3cc(OC)c(OC)c(OC)c3)ccc2OC)c1 | 8 | 59 | 3.7 | 30 | 51 | 0.5 | 72 | 79 | 90
11 | COCOc1ccc(/C=C/CCCOc2cc(/C=C\c3cc(OC)c(OC)c(OC)c3)ccc2OC)cc1 | 42 | 7 | 0.6 | 25 | 51 | 3.6 | 58 | 60 | 66
12 | COc1ccc(/C=C\c2cc(OC)c(OC)c(OC)c2)cc1OCCC/C=C/c1ccc(F)cc1 | 16 | 98 | 7.2 | 115 | 57 | 1.2 |  |  | 
13 | COc1ccc(/C=C\c2cc(OC)c(OC)c(OC)c2)cc1OCCC/C=C/c1ccc(Cl)cc1 | 40 | 18 | 2.8 | 111 | 60 | 6.2 |  |  | 
14 | COc1ccc(/C=C\c2cc(OC)c(OC)c(OC)c2)cc1OCCC/C=C/c1ccc(Br)cc1 | 37 | 11 | 1.5 | 55 | 48 | 5 | 35 | 39 | 73
15 | COc1ccc(/C=C\c2cc(OC)c(OC)c(OC)c2)cc1O [COMBRETASTATIN A4] | 1 | 4.2 | 25 | 25 | 47 | 5.9 | 99 | 74 | 91
